Results taken from ChEMBL document CHEMBL3244361, “B/C-cis- and -trans-1,3,4,9,10,10a-Hexahydro-2H-10,4a-methanoiminoethanophenanthrene (homo- and homoisomorphinan) derivatives as analgesics” (J Med Chem, 1977).
Active and inactive are the calls of the source. No cut-off for these calls is given here.

Tests used:
Mus musculus [1] = assay: Analgesic activity in sc dosed mouse by hot plate assay; assay type: functional
Rhesus monkey [2] = assay: Physical dependence capacity in rhesus monkey assessed as suppression/precipitation of abstinence syndrome at 0.4 to 6.4 mg/kg; assay type: organism-based, Macaca mulatta; parameters: dose 0.4-6.4 mg/kg; conditions: in vivo
Method in brief: (§1)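 Monkey single-dose suppression test for physical dependence capacity. Abstinence signs were scored for suppression or precipitation across the dose range given in each line.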

Rhesus monkey [3] = assay: Physical dependence capacity in rhesus monkey assessed as suppression/precipitation of abstinence syndrome at 4 mg/kg; conditions: in vivo
Mus musculus [4] = species on record: Mus musculus
Rhesus monkey [5] = assay: Physical dependence capacity in rhesus monkey assessed as suppression/precipitation of abstinence syndrome at 0.5 to 1 mg/kg; assay type: organism-based, Macaca mulatta; parameters: dose 0.5-1 mg/kg; conditions: in vivo; method in brief: as §1
Rhesus monkey [6] = assay: Narcotic antagonist activity in morphine-dependent monkey assessed as precipitation of abstinence syndrome; assay type: functional, organism-based; conditions: Macaca mulatta; method in brief: as §1
Rhesus monkey [7] = assay: Physical dependence capacity in rhesus monkey assessed as suppression/precipitation of abstinence syndrome at 0.5 to 8 mg/kg; assay type: organism-based, Macaca mulatta; parameters: dose 0.5-8 mg/kg; conditions: in vivo; method in brief: as §1
Rhesus monkey [8] = assay: Physical dependence capacity in rhesus monkey assessed as suppression/precipitation of abstinence syndrome at 0.5 to 4 mg/kg; assay type: organism-based, Macaca mulatta; parameters: dose 0.5-4 mg/kg; conditions: in vivo; method in brief: as §1
Mus musculus [9] = assay: Toxicity in mouse at 50 mg/kg, sc; assay type: organism-based; parameters: dose 50 mg/kg, route subcutaneous; conditions: in vivo

COc1ccc2c(c1)[C@@]13CCCC[C@H]1[C@@H](C2)CN(C)CC3
ED50 (Mus musculus [1]): 3.4 mg/kg

Br.CN1CC[C@]23CCCC[C@H]2[C@@H](Cc2ccc(O)cc23)C1
ED50 (Mus musculus [1]): 0.8 mg/kg | Activity (Rhesus monkey [2]): Non-toxic

COc1ccc2c(c1)[C@@]13CCCC[C@@H]1[C@@H](C2)CN(C)CC3
ED50 (Mus musculus [1]): 8.1 mg/kg

Br.CN1CC[C@]23CCCC[C@@H]2[C@@H](Cc2ccc(O)cc23)C1
ED50 (Mus musculus [1]): 2.1 mg/kg | Activity (Rhesus monkey [3]): Toxic

C=CCN1CC[C@]23CCCC[C@H]2[C@@H](Cc2ccc(O)cc23)C1 (relative stereo)
ED50 (Mus musculus [4]): inactive | Activity (Rhesus monkey [5]): Non-toxic | Activity (Rhesus monkey [6]): inactive

Oc1ccc2c(c1)[C@@]13CCCC[C@H]1[C@@H](C2)CN(CC1CC1)CC3 (relative stereo)
ED50 (Mus musculus [1]): 6.2 mg/kg | Activity (Rhesus monkey [7]): Non-toxic | Activity (Rhesus monkey [6]): inactive

C=CCN1CC[C@]23CCCC[C@@H]2[C@@H](Cc2ccc(O)cc23)C1 (relative stereo)
ED50 (Mus musculus [1]): 19.6 mg/kg | Activity (Rhesus monkey [8]): Non-toxic | Activity (Rhesus monkey [6]): inactive

Oc1ccc2c(c1)[C@@]13CCCC[C@@H]1[C@@H](C2)CN(CC1CC1)CC3 (relative stereo)
Activity (Mus musculus [9]): Toxic | Activity (Rhesus monkey [8]): Non-toxic | Activity (Rhesus monkey [6]): inactive

CN1CC[C@]23c4c5ccc(O)c4O[C@H]2[C@@H](O)C=C[C@H]3[C@H]1C5.Cl [MORPHINE HYDROCHLORIDE]
ED50 (Mus musculus [1]): 1.2 mg/kg
